Measured values collected from several papers.
Each line is one published result; the experiments were not run side by side.
Organism: Plasmodium falciparum
Read-out: parasite growth
Method: SYBR Green

SMILES	strain	concentration	time	notes	measurement	value
CCN(CC)CCCC(C)Nc1ccnc2cc(Cl)ccc12 (stereo not drawn)	DD2			drug-resistant strain, blood stage	IC50	0.848 µM
COc1ccccc1C(=O)/C=C/c1cn(Cc2cn(-c3ccnc4cc(Cl)ccc34)nn2)c2ccccc12	3D7	10 µM		blood stage	inhibition	> 50%
O[C@H](CN[C@@H](COCC1CC1)Cc1ccccc1)c1cc(Cl)cc2c1-c1ccc(Cl)cc1C2	W2		48 h	drug-resistant strain, blood stage	IC50	0.0054 µM
C[N+]1=C2C=C(NCCc3ccc(O)cc3)C(=O)c3[nH]cc(c32)CC1	W2			blood stage	IC50	0.0323 µM
O[C@@H](CNCCCC(F)(F)F)c1cc(Cl)cc2c1-c1ccc(Cl)cc1C2	W2		48 h	drug-resistant strain, blood stage	IC50	0.0038 µM
COCC(=O)N1CCC[C@H](C(=O)NCc2nc(-c3ccc(C#N)cc3)cs2)C1	DD2			blood stage	EC50	0.018 µM
C[C@@H]1CC[C@H]2[C@@H](C)C(=O)O[C@@H]3O[C@@]4(C)CC[C@@H]1[C@]32OO4	DD2			drug-resistant strain, blood stage	IC50	0.076 µM
Cc1cc(Nc2ccc(S(F)(F)(F)(F)F)cc2)n2nc(C(C)(F)F)nc2n1	DD2			blood stage	EC50	0.0085 µM
Cn1cc2c3c1C(=O)C(N)=CC3=NCC2	DD2			blood stage	IC50	3.55 µM
CCCCCNC[C@@H](O)c1cc(Cl)cc2c1-c1ccc(Cl)cc1C2	W2		48 h	drug-resistant strain, blood stage	IC50	0.0086 µM
COCC(=O)N1CCC[C@H](C(=O)NCc2nc(-c3ccccc3)cs2)C1	DD2			blood stage	EC50	0.069 µM
O=C1C=C2NCCc3c[nH]c(c32)C1=O	3D7			blood stage	IC50	29.6 µM
CC(C)C[C@@H](C=O)NC(=O)[C@H](CC(C)C)NC(=O)[C@H](CC(C)C)NC(=O)OCc1ccccc1	DD2			blood stage	EC50	0.069 µM
C[N+]1=C2C=C(N/C=C/c3ccc(O)cc3)C(=O)c3[nH]cc(c32)CC1	DD2			blood stage	IC50	0.498 µM
O[C@H](CNCCN1CCN(C(c2ccccc2)c2ccccc2)CC1)c1cc(Cl)cc2c1-c1ccc(Cl)cc1C2	W2		48 h	drug-resistant strain, blood stage	IC50	0.013 µM
O=Cc1cn(Cc2cn(-c3ccnc4cc(Cl)ccc34)nn2)c2ccccc12	3D7	5 µM		blood stage	inhibition	-4.99%
CCCCCCNC[C@@H](O)c1cc(Cl)cc2c1-c1ccc(Cl)cc1C2	W2		48 h	drug-resistant strain, blood stage	IC50	0.0065 µM
C[N+]1=C2C=C(N)C(=O)c3[nH]cc(c32)CC1	3D7			blood stage	IC50	0.197 µM
CCCCCCCNC[C@@H](O)c1cc(Cl)cc2c1-c1ccc(Cl)cc1C2	W2		48 h	drug-resistant strain, blood stage	IC50	0.0047 µM
O=C1C(NCCc2c[nH]c3ccccc23)=CC2=NCCc3c[nH]c1c32	3D7			blood stage	IC50	0.16 µM
COc1ccc(C2CC3=C(C(=O)O2)C(c2ccccc2Cl)C(C(=O)OC(C)(C)C)=C(C)N3)cc1OC (mixture of isomers)	3D7		72 h	blood stage	EC50	> 13 µM
